Laboratory results: PubChem BioAssay AID1136 (Sanford-Burnham Center for Chemical Genomics, 2008)
Among all 200,000 compounds or so, fewer than 10 were called active.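 The calls were made as follows: active = activation factor at least 2 at 20 µM; inactive = the rest.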 These entries were drawn from the full list.

molecular target: Alkaline phosphatase, tissue-nonspecific isozyme (Homo sapiens) (UniProt P05186); test: TNAP activators at high phosphate acceptor level, primary screen, biochemical, luminescence, uHTS (AID 1136); settings: purified TNAP, CDP-star luminescence, 1 M DEA, 30 min; at 20 µM; stronger effect = higher value; 0 = EDTA background, 1 = DMSO-only activity
Outline: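 Control set: EDTA negative control, DMSO positive control / Assay system: human TNAP / Quantity: TNAP 1/800 final / Evaluation: TNAP activation factor scaled between EDTA and DMSO control wells / Measured by: luminescent substrate turnover signal / Compound dosing: one dose, 20 µM / Times: 30 min enzyme reaction at room temperature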

Chain of Alkaline phosphatase, tissue-nonspecific isozyme (Homo sapiens) (P05186 whole entry, looked up): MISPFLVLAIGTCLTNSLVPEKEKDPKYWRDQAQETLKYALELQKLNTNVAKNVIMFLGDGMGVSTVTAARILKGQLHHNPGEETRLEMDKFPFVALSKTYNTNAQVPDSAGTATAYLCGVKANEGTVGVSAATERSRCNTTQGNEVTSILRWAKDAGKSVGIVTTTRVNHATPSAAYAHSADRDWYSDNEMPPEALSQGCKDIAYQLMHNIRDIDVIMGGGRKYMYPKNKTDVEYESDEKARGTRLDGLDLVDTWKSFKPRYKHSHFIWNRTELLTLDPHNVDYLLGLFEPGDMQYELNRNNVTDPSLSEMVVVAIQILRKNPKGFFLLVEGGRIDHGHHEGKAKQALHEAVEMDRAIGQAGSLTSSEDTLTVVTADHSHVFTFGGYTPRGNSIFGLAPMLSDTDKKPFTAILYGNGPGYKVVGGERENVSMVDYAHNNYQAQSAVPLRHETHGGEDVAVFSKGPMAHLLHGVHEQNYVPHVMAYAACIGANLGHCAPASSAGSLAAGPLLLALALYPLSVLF

Activation factor, inactive:
Cn1cccc1/C=C1\SC(=O)N(CC(=O)Nc2ccc(F)cc2)C1=O 1.1
Cc1ccc(-n2cnc3ncnc(-c4ccccc4)c32)cc1 1.1
Clc1ccc(CN2CCN(/N=C/c3cccnc3)CC2)cc1 1
CC1(C)C2CCC1(C)C(OC(=O)c1ccc(O)cc1)C2 (configuration not stated) 1.1
CCn1c2ccccc2c2cc(NC(=O)COC(=O)c3cc(S(=O)(=O)N4CCCCC4)ccc3Cl)ccc21 1
Cc1cccc(Nc2nc3c(S(=O)(=O)c4ccccc4)nnn3c3ccccc23)c1C 1.1
COc1ccc(C(=O)NC(=S)Nc2ccc(Cl)cn2)cc1OC 1.1
O=C(CN1CCN(c2ccc(O)cc2)CC1)NC1CCCc2ccccc21 (configuration not stated) 1
COc1ccc(C(=O)Nc2ccc(NC(=O)C(C)C)nc2)cc1 1.1
CCN(CC)C(=O)C(=O)c1cn(CC(=O)NCc2ccc3c(c2)OCO3)c2ccccc12 1
O=S(=O)(/N=C(/Nc1ccccc1)c1ccccc1)c1cccs1 1
CN(C)S(=O)(=O)c1ccc2oc(SCC(=O)Nc3ccccc3F)nc2c1 1
Cc1nnsc1C(=O)N/N=C/c1cccc(C(F)(F)F)c1 1
Cc1ccc2[nH]c(C(=O)O)c(NC(=O)c3ccccc3[N+](=O)[O-])c2c1 1
O=C(CC(=O)N/N=C\c1cccc(Cl)c1Cl)NCc1ccccc1 1
CC(C)(C)NCc1cc(Br)ccc1OC1CCCC1 1
CC1CCCN(S(=O)(=O)c2ccc(N(C(=O)c3cnccn3)C(C(=O)NC3CCCCC3)c3cccs3)cc2)C1 (configuration not stated) 0.9
COc1ccc(C(=O)CSc2nc(C)cc(C)n2)cc1[N+](=O)[O-] 1
CC1=CC2=NC(=O)CC(C)(C(=O)N(CC(=O)NC(C)(C)C)Cc3ccccc3)N2C=C1 (configuration not stated) 1.1
Cc1nc([N+](=O)[O-])nn1C12CC3CC(CC(Br)(C3)C1)C2 1
Cc1cc(N2CCOCC2)nc(-c2ccc(Br)cc2)n1 1
COc1ccc(N2CCN(C(=O)CNS(=O)(=O)c3ccc(C)c(C)c3)CC2)cc1 1.1
Clc1ccc(-n2nnnc2-c2cnc(-c3ccccn3)nc2-c2cccs2)cc1 1
Cc1ccc(CNC(=O)c2ccccc2CCc2ccccc2)cc1 1.1
CN1CCN(CC(=O)Nc2cccc([N+](=O)[O-])c2)CC1 1
Cc1ccccc1CC1(CO)CCCN(Cc2ccc3c(c2)OCCO3)C1 (configuration not stated) 1.1
CC(=O)N1CCc2cc(Br)cc(S(=O)(=O)CCC(=O)Nc3c(C)n(C)n(-c4ccccc4)c3=O)c21 1
